Source: ChEMBL document CHEMBL4196194, “De Novo Design of α-Helical Lipopeptides Targeting Viral Fusion Proteins: A Promising Strategy for Relatively Broad-Spectrum Antiviral Drug Discovery” (J Med Chem, 2018)
Calls of active or inactive are those of the source. The calls are words filed in the database; no cut-off is given here. Where a SMILES comes first, the peptide text is derived from it. [ ]: non-standard residue; d: D form. The star is where a group is joined. Palmitoyl = CCCCCCCCCCCCCCCC(=O)*; βAla = NCCC(=O)O

Experiments:
[1] = system: Middle East respiratory syndrome-related coronavirus; test: Binding affinity to MERS-CoV spike protein synthetic peptide HR1P at 75 uM incubated for 30 mins by Coomassie blue R250 staining based native polyacrylamide gel electrophoresis method
Summary of the method: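 Equimolar mix with HR1P (150 μM each) in 10 mM phosphate pH 7.4, 30 min at 25 °C; diluted 1:1 in β-alanine–formic acid sample buffer, run on 15% β-alanine–formic acid gel at pH 3.4 (90 V then 150 V, 2.5 h); Coomassie R250 stain.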

Influenza A virus [2] = test: Antiviral activity against Influenza A virus (A/Puerto Rico/8/1934(H1N1)) infected in HEK293T cells assessed as inhibition of viral replicon activity incubated for 30 hrs by dual-Glo luciferase assay; assay type: functional, organism-based; details: HEK-293T
Summary of the method: (§1)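 HEK293T cells (2.5 × 10^4/well) transfected with plasmids for NP, PB1, PB2, PA plus p0LN-S-Luc firefly and pRL-SV40 Renilla reporters; serially diluted compound added 6 h post-transfection, luciferase read after 30 h by Dual-Glo. Activity = firefly/Renilla ratio; % inhibition normalized to positive and negative controls, curve-fitted; three independent measurements.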

Influenza A virus [3] = test: Antiviral activity against influenza A virus assessed as inhibition of viral replicon activity up to 100 uM incubated for 30 hrs by firefly luciferase reporter gene assay; assay type: functional, organism-based; summary of the method: as §1
Influenza A virus [4] = test: Inhibition of influenza A virus infected in MDCK cells assessed as inhibition of viral load treated with compound at 5 to 8 hrs post-infection by RT-qPCR method based time of addition assay; assay type: functional, organism-based
Summary of the method: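 MDCK cells (2.0 × 10^5/well) washed with PBS, virus adsorbed (MOI 0.05) 60 min at 4 °C, washed, then compound present only during 0–10, 0–2, 2–5, 5–8 or 8–10 h postinfection; cultured in fresh medium to 10 h, total RNA extracted, viral load by absolute one-step RT-qPCR; triplicate, versus PBS control.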

[5] = system: Middle East respiratory syndrome-related coronavirus; test: Binding affinity to MERS-CoV spike protein synthetic peptide HR1P at pH 7.4 by sedimentation velocity analysis
Summary of the method: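 Complexes at 150 μM final: with HR1P 30 min at 25 °C in 10 mM phosphate pH 7.4; with N66 30 min at 30 °C in sodium acetate/phosphate/NaCl pH 5.0. Sedimentation velocity at 280 nm, 3000 then 60000 rpm, 25 °C; c(s) distribution and molecular weight derived.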

Rattus norvegicus [6] = test: MRT (0 to t) in Sprague-Dawley rat at 5 mg/kg, iv administered as single dose by LC-MS/MS analysis; assay type: ADME, organism-based; details: in vivo
[7] = Half life in Sprague-Dawley rat at 5 mg/kg, iv administered as single dose by LC-MS/MS analysis; assay type: ADME, organism-based; details: in vivo
Rattus norvegicus [8] = test: Volume of distribution at steady state in Sprague-Dawley rat at 5 mg/kg, iv administered as single dose by LC-MS/MS analysis; assay type: ADME, organism-based; details: in vivo
Influenza A virus [9] = details: Hong Kong/8/1968(H3N2), 0.1 to 1000 uM

With `CCCCCCCCCCCCCCCC(=O)NCCCC[C@H](NC(=O)CCNC(=O)[C@H](CCCCN)NC(=O)[C@H](CCCCN)NC(=O)[C@H](CCC(N)=O)NC(=O)[C@@H](NC(=O)[C@H](CCC(=O)O)NC(=O)[C@H](CCC(=O)O)NC(=O)[C@@H](NC(=O)[C@H](CCCCN)NC(=O)[C@H](CCCCN)NC(=O)[C@H](CCC(N)=O)NC(=O)[C@@H](NC(=O)[C@H](CCC(=O)O)NC(=O)[C@H](CCC(=O)O)NC(=O)[C@@H](NC(=O)[C@H](CCCCN)NC(=O)[C@H](CCCCN)NC(=O)[C@H](CCC(N)=O)NC(=O)[C@@H](NC(=O)[C@H](CCC(=O)O)NC(=O)[C@H](CCC(=O)O)NC(=O)[C@@H](NC(=O)[C@H](CCCCN)NC(=O)[C@H](CCCCN)NC(=O)[C@H](CCC(N)=O)NC(=O)[C@@H](NC(=O)[C@H](CCC(=O)O)NC(=O)[C@H](CCC(=O)O)NC(=O)[C@@H](NC(=O)[C@H](CCCCN)NC(=O)[C@H](CCCCN)NC(=O)[C@H](CCC(N)=O)NC(=O)[C@@H](NC(=O)[C@H](CCC(=O)O)NC(=O)[C@H](CCC(=O)O)NC(=O)[C@@H](NC(C)=O)[C@@H](C)CC)[C@@H](C)CC)[C@@H](C)CC)[C@@H](C)CC)[C@@H](C)CC)[C@@H](C)CC)[C@@H](C)CC)[C@@H](C)CC)[C@@H](C)CC)[C@@H](C)CC)C(N)=O` (Ac-IEEIQKKIEEIQKKIEEIQKKIEEIQKKIEEIQKK[βAla]K(Palmitoyl)-NH2) the Activity [1] was “Active”, the EC50 (Influenza A virus [2]) was 1730 nM and the inhibition (Influenza A virus [3]) was “inactive”. For the same compound, the inhibition (Influenza A virus [4]) was “inactive”, the Activity [5] was “Active” and the “MRT(t)” value (Rattus norvegicus [6]) was 4.1 h. The half-life [7] was 6.6 h, the Vdss (Rattus norvegicus [8]) was 0.1978 L/kg and the inhibition (Influenza A virus [9]) was “inactive”.
